Source: ChEMBL document CHEMBL5113556, “Benzo[d]isoxazole Derivatives as Hypoxia-Inducible Factor (HIF)-1α Inhibitors” (ACS Med Chem Lett, 2022)
pIC50: −log10 of the molar value.

How the values were obtained:
HEK-293T [1] = test: Cytotoxicity against HEK293T cells at 50 uM; assay type: toxicity, cell-based; settings: human
In short: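 Cytotoxicity was read from the Renilla signal of the dual-luciferase reporter run in HEK293T cells (24 h transfection, then 24 h compound exposure) at concentrations up to 50 μM.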

[2] = biological target: Hypoxia-inducible factor 1-alpha (Homo sapiens, UniProt Q16665); test: Inhibition of HIF-1alpha (unknown origin) transcriptional activity expressed in HEK293T cells co-transfected with renilla and HRE-firelfly luciferase incubated for 24 hrs by dual luciferase reporter gene assay; assay type: cell-based
In short: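 HEK293T cells were transfected for 24 h with HIF-1α (P2A), Renilla and HRE-firefly luciferase constructs, then exposed to test compounds for a further 24 h. The firefly signal (luciferin substrate) gave HIF-1 inhibition, normalized to the Renilla signal (coelenterazine substrate). Transcriptional activity was calculated by a formula given in the Supporting Information.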

HEK-293T [3] = test: Downregulation of PDK1 mRNA expression in HEK293T cells measured after 24 hrs under hypoxia condition by RT-PCR analysis; settings: Homo sapiens, dose 0.01-50 µM, DDE = dose-dependent effect
HEK-293T [4] = test: Downregulation of VEGF mRNA expression in HEK293T cells measured after 24 hrs under hypoxia condition by RT-PCR analysis; settings: Homo sapiens, dose 0.01-50 µM, DDE = dose-dependent effect
[5] = Downregulation of VEGF protein expression in HEK293T cells at 50 uM measured after 24 hrs under […] condition by Western blot analysis relative to control; assay type: functional, Homo sapiens, HEK-293T

Chain of Hypoxia-inducible factor 1-alpha (Q16665 whole entry): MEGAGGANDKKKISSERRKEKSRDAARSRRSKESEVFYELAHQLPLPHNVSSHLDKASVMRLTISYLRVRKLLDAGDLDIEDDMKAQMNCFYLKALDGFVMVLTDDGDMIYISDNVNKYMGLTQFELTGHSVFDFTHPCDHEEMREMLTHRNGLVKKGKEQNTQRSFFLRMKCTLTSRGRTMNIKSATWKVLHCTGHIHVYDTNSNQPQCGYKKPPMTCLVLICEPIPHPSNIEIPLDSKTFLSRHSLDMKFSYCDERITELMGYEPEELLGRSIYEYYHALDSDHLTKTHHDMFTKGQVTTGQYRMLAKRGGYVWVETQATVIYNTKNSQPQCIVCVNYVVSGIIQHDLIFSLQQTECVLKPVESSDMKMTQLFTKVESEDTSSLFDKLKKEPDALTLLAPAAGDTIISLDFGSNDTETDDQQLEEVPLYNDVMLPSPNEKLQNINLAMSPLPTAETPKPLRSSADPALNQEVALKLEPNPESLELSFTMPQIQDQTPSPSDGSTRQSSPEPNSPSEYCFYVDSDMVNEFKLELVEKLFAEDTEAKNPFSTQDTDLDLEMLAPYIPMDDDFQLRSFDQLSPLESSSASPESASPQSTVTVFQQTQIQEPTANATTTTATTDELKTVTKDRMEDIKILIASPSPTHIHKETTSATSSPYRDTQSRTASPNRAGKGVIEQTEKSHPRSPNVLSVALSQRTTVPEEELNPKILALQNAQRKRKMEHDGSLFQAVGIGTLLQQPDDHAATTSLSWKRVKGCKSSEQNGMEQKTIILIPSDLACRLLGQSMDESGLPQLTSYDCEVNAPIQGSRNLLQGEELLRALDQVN

Row | Structure (SMILES) | Activity (HEK-293T [1]) | pIC50 [2] | Activity (HEK-293T [3]) | Activity (HEK-293T [4]) | Activity [5]
1 | O=C(NC1CCCCC1)c1noc2ccccc12 | Non-Toxic | 5.27 |  |  | 
2 | O=C(Nc1ccc(Cl)cc1)c1noc2ccccc12 | Non-Toxic | 7.39 |  |  | 
3 | O=C(Nc1ccncc1)c1noc2ccccc12 | Non-Toxic | 5.00 |  |  | 
4 | COC(=O)c1ccc(O)c(NC(=O)COc2ccc(C34CC5CC(CC(C5)C3)C4)cc2)c1 | Non-Toxic | 5.59 |  |  | 
5 | O=C(Nc1ccccc1Cl)c1noc2ccccc12 | Non-Toxic | 5.64 |  |  | 
6 | O=C(Nc1ccccc1)c1ccon1 | Non-Toxic |  |  |  | 
7 | O=C(c1noc2ccccc12)N1CCCCC1 | Non-Toxic |  |  |  | 
8 | COc1ccccc1NC(=O)c1noc2ccccc12 | Non-Toxic | 5.26 |  |  | 
9 | CN(C)c1ccc(NC(=O)c2noc3ccccc23)cc1 | Non-Toxic | 7.62 | Dde | Dde | 
10 | CC(=O)c1cccc(NC(=O)c2noc3ccccc23)c1 | Non-Toxic | 6.19 |  |  | 
11 | CCn1c2ccccc2c2cc(NC(=O)c3noc4ccccc34)ccc21 | Non-Toxic | 6.09 |  |  | 
12 | O=C(Nc1cccc([N+](=O)[O-])c1)c1noc2ccccc12 | Non-Toxic | 6.32 |  |  | 
13 | O=C1CCCc2cc(NC(=O)c3noc4ccccc34)ccc21 | Non-Toxic | 6.19 |  |  | 
14 | O=C(NCc1ccccc1)c1noc2ccccc12 | Non-Toxic |  |  |  | 
15 | O=C(Nc1ccccn1)c1noc2ccccc12 | Non-Toxic | 6.03 |  |  | 
16 | O=C(Nc1ccc2scnc2c1)c1noc2ccccc12 | Non-Toxic | 7.38 |  |  | 
17 | CC(=O)c1ccc(NC(=O)c2noc3ccccc23)cc1 | Non-Toxic | 7.62 | Dde | Dde | 20%
18 | O=C(Nc1cccc(-c2ccccc2)c1)c1noc2ccccc12 | Non-Toxic | 5.77 |  |  | 
19 | O=C(Nc1ccccc1)c1noc2ccccc12 | Non-Toxic | 6.51 |  |  | 
20 | CN(C)c1cccc(NC(=O)c2noc3ccccc23)c1 | Non-Toxic | 5.13 |  |  | 
21 | CN(C)c1ccccc1NC(=O)c1noc2ccccc12 | Non-Toxic |  |  |  | 
22 | COc1cccc(NC(=O)c2noc3ccccc23)c1 | Non-Toxic | 6.77 |  |  | 
23 | O=C(Nc1cccc(Cl)c1)c1noc2ccccc12 | Non-Toxic | 6.60 |  |  | 
24 | COc1ccc(NC(=O)c2noc3ccccc23)cc1 | Non-Toxic | 7.40 |  |  | 
25 | COC(=O)c1cccc(NC(=O)c2noc3ccccc23)c1 | Non-Toxic | 6.70 |  |  | 
26 | O=C(Nc1noc2ccccc12)c1ccccc1 | Non-Toxic |  |  |  | 
27 | O=C(Nc1ccc2ccccc2c1)c1noc2ccccc12 | Non-Toxic | 7.12 |  |  | 
